Experimental data pooled from the literature.
Lines come from different studies, so protocols differ.
RET: Proto-oncogene tyrosine-protein kinase receptor Ret (RET, Homo sapiens, UniProt P07949)
RET V804M: Proto-oncogene tyrosine-protein kinase receptor Ret (RET, Homo sapiens, UniProt P07949, V804M)
RET M918T: Proto-oncogene tyrosine-protein kinase receptor Ret (RET, Homo sapiens, UniProt P07949, M918T)
RET V804L: Proto-oncogene tyrosine-protein kinase receptor Ret (RET, Homo sapiens, UniProt P07949, V804L)
RET K758M: Proto-oncogene tyrosine-protein kinase receptor Ret (RET, Homo sapiens, UniProt P07949, K758M)

Cc1cc(NC(=O)Nc2c(NC3CCCC3)c3ccccc3oc2=O)ccc1Br  remaining activity (RET; enzyme activity; inhibitor; radiometric; 10 µM): 67.7%
O=C(NS(=O)(=O)c1ccc(NCC2CCOCC2)c([N+](=O)[O-])c1)c1ccc(N2CCN(Cc3ccc(C(F)(F)F)cc3-c3ccc(Cl)cc3)CC2)cc1Oc1cnc2[nH]ccc2c1  remaining binding (RET V804M; cell-free assay; competition with immobilised ligand; 1 µM): 100%
CN(CCCC(F)(F)F)c1nccc(-c2cnn3ncccc23)n1  remaining binding (RET M918T; binding; 1 µM): 99%
Nc1ncnc2occ(-c3ccc(NC(=O)Nc4cc(C(F)(F)F)ccc4F)cc3)c12  remaining signal (RET V804L; cell-free assay; 20 µM): 0%
Cc1ccc(NC(=O)c2ccc(C)c(C(F)(F)F)c2)cc1C#Cc1nn(C2CCC(O)CC2)c2ncnc(N)c12 (centres unmarked)  remaining signal (RET V804M; cell-free assay; 10 µM): -2%
CCCOc1ccc(OC)c(F)c1C(=O)c1ccc(C(=O)N[C@@H]2CNC[C@H]2NC(=O)c2ccc3[nH]ncc3c2)cc1  remaining activity (RET; enzyme activity; inhibitor; 0.5 µM): 54%
O=C1NC(=O)c2cc(Nc3ccc(F)cc3)c(Nc3ccc(F)cc3)cc21  remaining signal (RET; cell-free assay; 0.5 µM): 104%
CN(C)c1ncc(F)c(-c2cnn3ncccc23)n1  remaining binding (RET V804L; binding; 1 µM): 91%
Cc1cc(NC(=O)c2cccc3cc(-c4cccc5[nH]nc(N)c45)ccc23)ccc1F  activity vs control (RET V804L; enzyme activity; inhibitor; 0.1 µM): 116%
C=CC(=O)Nc1cc(Nc2nccc(Nc3cc(Cl)c(F)cc3C(C)(C)O)n2)c(OC)cc1N1CC[C@@H](N(C)C)C1  inhibition (RET V804M; enzyme activity; inhibitor; 1 µM): -6%
O=c1nc(-c2ccccn2)sc2ccccc12  remaining binding (RET V804M; binding; competition with immobilised ligand; 1 µM): 100%
O=C(COc1ccc(Cl)cc1C(=O)Nc1ccccc1)Nc1cc(Cl)ccc1-n1cncn1  remaining activity (RET; enzyme activity; inhibitor; radiometric; 0.1 µM): 107%
C[C@@H]1CCN(C(=O)CC#N)C[C@@H]1N(C)c1ncnc2[nH]ccc12  remaining signal (RET; cell-free assay; 0.5 µM): 92.4%
COc1cc(NC(=O)Nc2cc(OC)c3nc(NC(=O)c4ccccc4)sc3c2)cc(OC)c1  remaining activity (RET; enzyme activity; inhibitor; radiometric; 10 µM): 101%
CO[C@]1(C(=O)N[C@@H](C)c2ccc(-n3cc(F)cn3)nc2)CC[C@H](c2nc(C)cc(Nc3cc(C)[nH]n3)n2)CC1  ΔTm (RET K758M; thermal stability; DSF; 10 µM): 14.2 °C
C[C@@H]1CN(c2cc(-c3nn(C)c4ccc(OC5(C)CC5)cc34)ncn2)C[C@H](C)O1  remaining binding (RET V804M; cell-free assay; competition with immobilised ligand; 1 µM): 100%
Cc1cccc(NC(=O)CNC(=O)c2ccccc2NS(=O)(=O)c2ccc3[nH]c(=O)[nH]c3c2)c1C  remaining activity (RET; enzyme activity; inhibitor; radiometric; 10 µM): 85.9%
CN(C)c1nccc(-c2cnn3ncccc23)n1  remaining binding (RET M918T; binding; 1 µM): 97%
CCCCN(CCCC)C(=O)CN1C[C@H](c2cc(OC)c3c(c2)OCO3)[C@@H](C(=O)O)[C@@H]1CC(C)(C)CCC  remaining binding (RET V804M; cell-free assay; competition with immobilised ligand; 1 µM): 100%
C#Cc1cccc(Nc2ncnc3cc(OCCOC)c(OCCOC)cc23)c1  remaining signal (RET; cell-free assay; 0.5 µM): 48.6%
COC(=O)c1cccc(NC(=O)Nc2cc(C)c3nc(NC(=O)c4ccccc4)sc3c2)c1  remaining activity (RET; enzyme activity; inhibitor; radiometric; 10 µM): 103%
C[C@@H]1CCN(c2nccc(-c3cnn4ncccc34)n2)C1  remaining binding (RET M918T; binding; 1 µM): 100%
COc1ccc(CN2C3CC2CN(c2ccc(-c4cc(OCC(C)(C)O)cn5ncc(C#N)c45)cn2)C3)cn1  ΔTm (RET K758M; thermal stability; DSF; 10 µM): 11.9 °C
N[C@H]1CCN(c2nccc(-c3cnn4ncccc34)n2)C1  remaining binding (RET V804L; binding; 1 µM): 93%
CC/C(=N\NC(=O)NCc1cccc(O)c1)c1ccc(O)c(C)c1O  inhibition (Proto-oncogene tyrosine-protein kinase receptor Ret (RET, Homo sapiens, UniProt P07949, Y791F); enzyme activity; inhibitor; 0.1 µM): 2.9%
c1cnn2ncc(-c3ccnc(N4CCC45COC5)n3)c2c1  remaining binding (RET V804L; binding; 1 µM): 91%
O=C1NC(c2ccccn2)Sc2ccccc21 (centres unmarked)  remaining binding (RET V804M; cell-free assay; competition with immobilised ligand; 1 µM): 86%
COc1ccc(NC(=O)Nc2cc(C)c3nc(NC(=O)c4ccccc4)sc3c2)c(OC)c1  remaining activity (RET; enzyme activity; inhibitor; radiometric; 0.1 µM): 133%
Cc1ccc(C(=O)Nc2ccc(CN3CCN(C)CC3)c(C(F)(F)F)c2)cc1C#Cc1cnc2cccnn12  remaining activity (RET V804M; enzyme activity; 23.5 nM): 8.4%
CCS(=O)(=O)c1cc2cc(C[C@](O)(CC(C)(C)c3ccc(F)cc3C(N)=O)C(F)(F)F)[nH]c2cn1  remaining binding (RET V804L; cell-free assay; competition with immobilised ligand; 1 µM): 100%
Nc1nc(SCC(=O)Nc2ccc3c(c2)OCO3)[nH]c(=O)c1NC(=O)c1ccc(F)c(F)c1  remaining activity (RET; enzyme activity; inhibitor; radiometric; 0.1 µM): 109%
CCOCCn1cc(C(=O)Nc2ccc(-n3nc(-c4cccnc4)cc3C(F)(F)F)cn2)ccc1=O  remaining binding (RET; cell-free assay; competition with immobilised ligand; 1 µM): 83%
N#CCCc1ccc2c(c1)-c1[nH]c3ccc([N+](=O)[O-])cc3c1CC(=O)N2  remaining signal (RET; cell-free assay; 0.5 µM): 80.8%
CS(=O)(=O)N1CCCC(NC(=O)[C@H](CCC2CCCCC2)NC(=O)c2ccc(CNC(=O)c3cnc4ccccn34)cc2)C1 (some centres unmarked)  remaining binding (RET M918T; cell-free assay; competition with immobilised ligand; 0.1 µM): 93%
CC(=O)c1cccc(NC(=O)Cc2csc(NC(=O)Nc3cccc(Cl)c3)n2)c1  remaining activity (RET; enzyme activity; inhibitor; radiometric; 10 µM): 92.6%
